# Apaf-1 inh: inhibitors of human Apaf-1 apoptosome | reconstituted apoptosome caspase-3 activity, DEVD-Rh110 fluorescence | 0.71% of 330,000 active | inhibition, % at 20 µM; active = inhibition of at least 40% at 20 µM
#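 Assay system: Apoptosome proteins | Medium: pH 7.5 Hepes buffer with CHAPS, BSA, DTT | Also added: Cytochrome c and DEVD-Rh110 substrate | Times: 30 min plus 50 min, RT | Detection: Rhodamine 110 fluorescence at Ex 480/Em 540 nm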
# GSTO1 counter: GSTO1 inhibition, counter-screen for RBBP9 inhibitors | AID 1974 | 1.1% of 300,000 active | inhibition, % at 5.96 µM | recombinant GSTO1, activity-based probe fluorescence polarization | P78417;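 active = inhibition above the campaign mean inhibition plus 3 SD, cut at about 35% in these data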
# PP5 inh: PP5 (human) phosphatase inhibition. purified PP5c, OMFP substrate fluorescence. inhibition, % at 6.7 µM. 0.18% of 320,000 active. AID 1987;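 active = inhibition above the campaign's mean inhibition across all tested compounds plus 3 SD, cut at about 9.5% in these data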
# TDP2 absorb: TDP2 (human) inhibition, absorbance primary screen; recombinant TDP2, T5PNP hydrolysis, p-nitrophenol absorbance 415 nm; inhibition, % at 12.8 µM; 0.34% of 370,000 active;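 active = inhibition above the mean of all tested compounds plus 3 SD, set per campaign, cut at about 25% in these data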
# Target sequence (O95551 whole entry, looked up): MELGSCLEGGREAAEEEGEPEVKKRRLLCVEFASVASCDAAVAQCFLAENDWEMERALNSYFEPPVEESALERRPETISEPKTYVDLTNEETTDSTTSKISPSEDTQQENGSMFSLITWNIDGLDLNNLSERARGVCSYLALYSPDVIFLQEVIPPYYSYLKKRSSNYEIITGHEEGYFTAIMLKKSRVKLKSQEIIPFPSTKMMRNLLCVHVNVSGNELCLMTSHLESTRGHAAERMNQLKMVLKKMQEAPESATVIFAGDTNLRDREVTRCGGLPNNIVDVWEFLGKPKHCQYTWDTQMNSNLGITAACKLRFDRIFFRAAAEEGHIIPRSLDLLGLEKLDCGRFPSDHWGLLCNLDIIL
#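 test system = human TDP2 enzyme | input = TDP2 enzyme at 120 nM final | medium = 50 mM Tris-HCl pH 7.5 with Mg2+, KCl, DTT, BSA | also added = T5PNP substrate, 5 mM | times = 2 h at 37 °C | technique = epi absorbance | benchmarks = high control without enzyme, low control DMSO plus TDP2 | replication = each compound tested once, singlicate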
# PP1 inh: counter-screen for PP5 inhibitors: inhibitors of human PP1-alpha; P62136; purified PP1alpha, OMFP fluorescence; inhibition, % at 6.7 µM; 0.9% of 320,000 active;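 active = inhibition above the mean inhibition of all tested compounds plus 3 SD, computed separately for each screening campaign, cut at about 15% in these data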
# PP1 inh confirm: human PP1 phosphatase inhibition, confirmation. AID 2358. 52% of 1,900 active. shares compounds with PP1 inh. inhibition, % at 6.7 µM. purified PP1alpha, OMFP substrate fluorescence;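 active = mean PP1 inhibition above a set limit taken from the earlier primary screen, cut at about 15% in these data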
# PP5 inh counter: counter-screen for PP1 inhibitors: human PP5 phosphatase inhibition; purified PP5c, OMFP fluorescence; shares compounds with PP1 inh; 4% of 1,900 active; inhibition, % at 6.7 µM;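 active = mean PP5 inhibition over triplicate wells above about 9.5% taken from the earlier PP1 screen, limit read from the data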
# Numbers stand for hits; n = inactive; x = not tested or not shown. A selection: hits, their analogues and other compounds. The true share with any hit is near 2.1%.
SMILES,Apaf-1 inh,GSTO1 counter,PP5 inh,TDP2 absorb,PP1 inh,PP1 inh confirm,PP5 inh counter
O=C1COc2ccc(C(=O)COC(=O)/C=C/c3ccc(Br)o3)cc2N1,n,n,n,n,21.9,25.6,n
O=[N+]([O-])c1cc(Br)c(O)c(/C=N/Nc2nnnn2-c2cccc3ccccc23)c1,n,n,n,n,21,23,n
COC(=O)Cc1c(C)nc2nc(-c3ccc(OC)cc3)[nH]n2c1=O,n,n,n,n,n,x,x
N#CC1=C2N=C(N)c3c(sc4c3CCCCC4)N2C2=C(C(=O)CCC2)C1c1ccccc1 (centres undefined),n,n,n,n,18,n,n
Cc1ccn2c(NC3CCCC3)c(-c3ccsc3)nc2c1,n,n,n,n,n,x,x
O=[N+]([O-])c1ccc(CCNc2cccc3ccccc23)c([N+](=O)[O-])c1,n,n,n,n,25,24,n
CC1(C(=O)NC2CCCCC2)CCC(=O)N1CCOc1ccccc1 (centres undefined),x,x,x,n,x,x,x
CC(Oc1ccccc1)C(=O)N=Nc1c(O)[nH]c2ccc(Br)cc12 (centres undefined),n,n,n,n,18,n,n
O=C(O)CN1C(=O)/C(=C\c2ccccc2OCc2ccc(Cl)cc2Cl)SC1=S,n,n,n,n,24,21,n
CCCCc1c(-c2ccccc2OC)ncn1Cc1ccc(F)c(F)c1,x,x,x,n,x,x,x
Cc1onc(-c2ccccc2)c1C(=O)Nc1ccc(S(=O)(=O)Nc2nccs2)cc1,n,n,n,n,n,x,x
Cc1ccc(-c2csc(Cc3nc(-c4ccc5c(c4)CCC(=O)N5)cs3)n2)cc1,n,n,n,n,36.1,16.3,n
O=C(O)c1c[nH]c2ccc(S(=O)(=O)N3CCN(c4ccc(F)cc4)CC3)cc2c1=O,n,n,n,n,44,32,n
C[C@H](CO)N1C[C@H](C)[C@@H](CN(C)C(=O)c2ccc(N3CCN(C)CC3)cc2)OCc2cn(nn2)CCCC1=O,x,x,x,n,x,x,x
N#Cc1c(SCC(=O)Nc2nc3ccc(Br)cc3s2)sc2c(O)cc(=O)[nH]c12,n,n,n,n,17.7,n,n
O=C(CCc1ccccc1)N[C@H]1/C(=N/O)CCC[C@]12C(=O)N(Cc1ccccc1)c1ccccc12,x,x,x,n,x,x,x
CNC(=O)c1cc(-c2ccc(Cl)cc2)n(-c2ccccc2)n1,n,n,n,n,n,x,x
COc1cccc(NC(=O)n2ccc3ccc(-c4ccc5ccn(C(=O)Nc6cccc(OC)c6)c5c4)cc32)c1,x,x,x,n,x,x,x
Cc1cc(NC(=O)CSc2ccc(-c3ccc(Br)cc3)nn2)no1,n,n,n,n,18,n,n
CCOC(=O)Cc1csc(NC(=O)c2cc(C)cc(C)c2)n1,n,n,n,n,n,x,x
Cc1ccc(Nc2c(-c3ccccn3)nc3cccc(C)n23)cc1,n,n,n,n,39.7,50.0,n
NC(=O)c1ccsc1NC(=O)COC(=O)c1nc(Cl)ccc1Cl,n,n,n,n,45,n,n
COc1ccc(CN2C(NC(=O)OCc3ccccc3)=NC3=CC(C)(C)n4c(=O)n(-c5ccccc5)c(=O)n4C32)c(OC)c1 (centres undefined),x,x,x,n,x,x,x
COc1ccccc1N1CCN(C(=O)c2cc3sccc3n2C)CC1,n,n,n,n,n,x,x
CC(=O)c1cc(-c2ccc(Oc3ccccc3)cc2)c(=O)n2c1CCC2,x,x,x,n,x,x,x
SMILES,Apaf-1 inh,GSTO1 counter,PP5 inh,TDP2 absorb,PP1 inh,PP1 inh confirm,PP5 inh counter
CCCCC(=O)N(C)c1c(CC)nc2c(OCc3cc(Cl)cc(Cl)c3)cccn12,x,x,x,n,x,x,x
C=CCNC(=O)CN(C(=O)Cc1ccc(Cl)cc1)c1cccc(Br)c1,x,x,x,n,x,x,x
COC(=O)[C@]12C[C@H](CC(=O)NCc3ccc(C)o3)C(=O)N(Cc3ccccc3)C1=C[C@H](C1CCCC1)O[C@@H]2C,x,x,x,n,x,x,x
COC(=O)[C@@]12CCCCC3=C1N(CCC3)C(=O)[C@H]2CC(=O)NCCCN1CCCC1=O,x,x,x,n,x,x,x
COc1cccc(/C=N/NC(=O)C(=O)Nc2ccccc2OC(F)(F)C(F)F)c1O,n,n,n,n,20,27,n
COc1ccccc1CNC(=O)c1ccc2nc3[nH]c4ccccc4c3nc2c1,n,n,n,n,21,23,n
CCOC(=O)c1[nH]c2ccccc2c1CCCN1C(=O)c2ccccc2C1=O,n,n,n,n,32,25,n
